Measurements reported in ChEMBL document CHEMBL5058577, “EUbOPEN Chemogenomics Library 2 (Multiplex)” (2022).

Test system: HEK-293T
Experiment: Multiplex assay against HEK293T
Format: toxicity, cell-based
Settings: human
How it was run: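 Imaging took place on a CQ1 microscope at 37°C and 5% CO2 once compound had been added to live cells stained at seeding with Hoechst33342, BioTracker Green Microtubule Cytoskeleton Dye, MitoTracker Red and Annexin V Alexa Fluor 680. CellPathfinder machine-learning gating classed cells as Hoechst high-intensity objects or normal cells, classed normal cells as having healthy, pyknosed or fragmented nuclei, and classed pyknosed cells as mitotic or apoptotic. Tubulin, mitochondrial-mass and membrane-permeability phenotypes are per cents of the healthy-nucleus cells.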

[1] = 12 h, 1 µM, compound concentration 1 uM, replicate 1
[2] = 12 h, 1 µM, compound concentration 1 uM, replicate 2
[3] = 12 h, 10 µM, compound concentration 10 uM, replicate 1
[4] = 12 h, 10 µM, compound concentration 10 uM, replicate 2
[5] = 24 h, 1 µM, compound concentration 1 uM, replicate 1
[6] = 24 h, 1 µM, compound concentration 1 uM, replicate 2
[7] = 24 h, 10 µM, compound concentration 10 uM, replicate 1
[8] = 24 h, 10 µM, compound concentration 10 uM, replicate 2
[9] = 48 h, 1 µM, compound concentration 1 uM, replicate 1
[10] = 48 h, 1 µM, compound concentration 1 uM, replicate 2
[11] = 48 h, 10 µM, compound concentration 10 uM, replicate 1
[12] = 48 h, 10 µM, compound concentration 10 uM, replicate 2

Structure (SMILES): CCNC1(C(N)=O)CCN(c2ncnc3c2nc(-c2ccccc2Cl)n3-c2ccc(Cl)cc2)CC1 [OTENABANT]
- Population Apoptotic (%) [1]: 51%
- Population Fragmented Nuclei (%) [1]: 8%
- Population Healthy Nuclei (%) [1]: 80%
- Population Hoechst High Intensity Objects (%) [1]: 10%
- Population Membrane Permeable-Phenotype (%) [1]: 0%
- Population Mitochondria Different-Phenotype (%) [1]: 48%
- Population Mitotic Cells (%) [1]: 48%
- Population Normal (%) [1]: 89%
- Population Pyknosed Nuclei (%) [1]: 10%
- Population Tubulin-Different-Phenotype (%) [1]: 52%
- Total Cell Count [1]: 401
- Population Apoptotic (%) [2]: 58%
- Population Healthy Nuclei (%) [2]: 76%
- Population Hoechst High Intensity Objects (%) [2]: 6%
- Population Mitochondria Different-Phenotype (%) [2]: 66%
- Population Mitotic Cells (%) [2]: 41%
- Population Normal (%) [2]: 93%
- Population Pyknosed Nuclei (%) [2]: 15%
- Population Tubulin-Different-Phenotype (%) [2]: 44%
- Total Cell Count [2]: 333
- Population Apoptotic (%) [3]: 46%
- Population Fragmented Nuclei (%) [3]: 3%
- Population Healthy Nuclei (%) [3]: 74%
- Population Hoechst High Intensity Objects (%) [3]: 16%
- Population Membrane Permeable-Phenotype (%) [3]: 0%
- Population Mitochondria Different-Phenotype (%) [3]: 82%
- Population Mitotic Cells (%) [3]: 53%
- Population Normal (%) [3]: 83%
- Population Pyknosed Nuclei (%) [3]: 22%
- Population Tubulin-Different-Phenotype (%) [3]: 50%
- Total Cell Count [3]: 381
- Population Apoptotic (%) [4]: 63%
- Population Fragmented Nuclei (%) [4]: 4%
- Population Healthy Nuclei (%) [4]: 67%
- Population Hoechst High Intensity Objects (%) [4]: 9%
- Population Mitochondria Different-Phenotype (%) [4]: 96%
- Population Mitotic Cells (%) [4]: 36%
- Population Normal (%) [4]: 90%
- Population Pyknosed Nuclei (%) [4]: 27%
- Population Tubulin-Different-Phenotype (%) [4]: 43%
- Total Cell Count [4]: 251
- Population Apoptotic (%) [5]: 49%
- Population Fragmented Nuclei (%) [5]: 8%
- Population Healthy Nuclei (%) [5]: 80%
- Population Hoechst High Intensity Objects (%) [5]: 5%
- Population Membrane Permeable-Phenotype (%) [5]: 0%
- Population Mitochondria Different-Phenotype (%) [5]: 43%
- Population Mitotic Cells (%) [5]: 50%
- Population Normal (%) [5]: 94%
- Population Pyknosed Nuclei (%) [5]: 11%
- Population Tubulin-Different-Phenotype (%) [5]: 44%
- Total Cell Count [5]: 474
- Population Apoptotic (%) [6]: 40%
- Population Fragmented Nuclei (%) [6]: 12%
- Population Healthy Nuclei (%) [6]: 75%
- Population Mitochondria Different-Phenotype (%) [6]: 47%
- Population Mitotic Cells (%) [6]: 59%
- Population Tubulin-Different-Phenotype (%) [6]: 41%
- Total Cell Count [6]: 442
- Population Apoptotic (%) [7]: 40%
- Population Fragmented Nuclei (%) [7]: 8%
- Population Healthy Nuclei (%) [7]: 71%
- Population Hoechst High Intensity Objects (%) [7]: 17%
- Population Membrane Permeable-Phenotype (%) [7]: 1%
- Population Mitochondria Different-Phenotype (%) [7]: 79%
- Population Mitotic Cells (%) [7]: 59%
- Population Normal (%) [7]: 82%
- Population Pyknosed Nuclei (%) [7]: 19%
- Population Tubulin-Different-Phenotype (%) [7]: 56%
- Total Cell Count [7]: 452
- Population Apoptotic (%) [8]: 64%
- Population Fragmented Nuclei (%) [8]: 6%
- Population Healthy Nuclei (%) [8]: 77%
- Population Hoechst High Intensity Objects (%) [8]: 13%
- Population Membrane Permeable-Phenotype (%) [8]: 0%
- Population Mitochondria Different-Phenotype (%) [8]: 95%
- Population Mitotic Cells (%) [8]: 35%
- Population Normal (%) [8]: 86%
- Population Pyknosed Nuclei (%) [8]: 15%
- Population Tubulin-Different-Phenotype (%) [8]: 53%
- Total Cell Count [8]: 283
- Population Apoptotic (%) [9]: 34%
- Population Fragmented Nuclei (%) [9]: 12%
- Population Healthy Nuclei (%) [9]: 78%
- Population Hoechst High Intensity Objects (%) [9]: 4%
- Population Membrane Permeable-Phenotype (%) [9]: 1%
- Population Mitochondria Different-Phenotype (%) [9]: 29%
- Population Mitotic Cells (%) [9]: 65%
- Population Normal (%) [9]: 95%
- Population Pyknosed Nuclei (%) [9]: 9%
- Population Tubulin-Different-Phenotype (%) [9]: 30%
- Total Cell Count [9]: 766
- Population Apoptotic (%) [10]: 32%
- Population Fragmented Nuclei (%) [10]: 8%
- Population Healthy Nuclei (%) [10]: 82%
- Population Membrane Permeable-Phenotype (%) [10]: 0%
- Population Mitochondria Different-Phenotype (%) [10]: 30%
- Population Mitotic Cells (%) [10]: 68%
- Population Pyknosed Nuclei (%) [10]: 8%
- Total Cell Count [10]: 604
- Population Apoptotic (%) [11]: 52%
- Population Fragmented Nuclei (%) [11]: 13%
- Population Healthy Nuclei (%) [11]: 71%
- Population Hoechst High Intensity Objects (%) [11]: 16%
- Population Membrane Permeable-Phenotype (%) [11]: 2%
- Population Mitochondria Different-Phenotype (%) [11]: 78%
- Population Mitotic Cells (%) [11]: 47%
- Population Normal (%) [11]: 83%
- Population Pyknosed Nuclei (%) [11]: 15%
- Population Tubulin-Different-Phenotype (%) [11]: 66%
- Total Cell Count [11]: 560
- Population Apoptotic (%) [12]: 70%
- Population Fragmented Nuclei (%) [12]: 10%
- Population Healthy Nuclei (%) [12]: 77%
- Population Hoechst High Intensity Objects (%) [12]: 14%
- Population Membrane Permeable-Phenotype (%) [12]: 0%
- Population Mitochondria Different-Phenotype (%) [12]: 89%
- Population Mitotic Cells (%) [12]: 29%
- Population Normal (%) [12]: 85%
- Population Pyknosed Nuclei (%) [12]: 12%
- Population Tubulin-Different-Phenotype (%) [12]: 57%
- Total Cell Count [12]: 325
